# The source made the active and inactive calls. The calls are words filed in the database; no cut-off is given here.
# Key:
# [1] = target: T1, Homeobox protein SIX1 (Homo sapiens) (UniProt Q15475); experiment: Potency index, ratio for inhibition activity of apigenin to test compound for inhibition of SIX1 in human C33A cells after 48 hrs by Western blot analysis; type: cell-based; details: C-33-A
# T1 sequence (whole entry): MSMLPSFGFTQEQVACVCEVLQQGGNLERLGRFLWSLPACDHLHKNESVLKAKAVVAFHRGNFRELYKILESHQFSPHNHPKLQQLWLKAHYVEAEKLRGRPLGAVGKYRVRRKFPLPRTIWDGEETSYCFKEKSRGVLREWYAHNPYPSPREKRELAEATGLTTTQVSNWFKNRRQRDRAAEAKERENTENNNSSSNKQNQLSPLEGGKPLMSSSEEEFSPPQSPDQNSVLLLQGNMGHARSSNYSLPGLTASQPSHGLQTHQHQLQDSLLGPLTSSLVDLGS
# Summary of the method: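 Cells plated at 1 × 10^6 per 100 mm dish and treated next day for 48 h with test compound (2 or 4 μM) or apigenin (10, 20 or 40 μM). RIPA lysates with protease inhibitors; equal protein loaded for SDS-PAGE, then PVDF transfer. Blocked in 5% milk/TBST (3% BSA for CK2α); anti-SIX1 or anti-CK2α 1:500, HRP secondary 1:2000; chemiluminescent detection.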
# [2] = tested on: C-33-A; experiment: Cell cycle arrest in human C33A cells assessed as accumulation at G2/M phase at 4 uM after 48 hrs by propidium iodide staining based flow cytometric analysis (reference value: 26.7%); type: functional
# Summary of the method: (§1)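 Cells in DMEM/10% FBS at 37 °C, 5% CO2 were given 4 μM for 24, 48 or 72 h, with DMSO as control. After trypsinization they were fixed in chilled 70% ethanol on ice for 30 min, treated with RNase A (1 mg/mL) for 30 min at room temperature, and stained with PI (20 μg/mL). At least 10 000 events were read by flow cytometry to give sub-G1, G0/G1, S and G2/M fractions; mean ± SEM.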
# [3] = tested on: SiHa; experiment: Induction of apoptosis in human SiHa cells assessed as viable cells at 4 uM after 24 hrs by Annexin V-FITC/PI double staining based flow cytometric analysis (reference value: 90.8%); type: functional; details: read-out: Activity
# [4] = target: T1, Homeobox protein SIX1 (Homo sapiens); experiment: Inhibition of SIX1 in human SiHa cells at 2 to 4 uM after 48 hrs by Western blot analysis; type: cell-based
# Summary of the method: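 SiHa cells in DMEM with 10% FBS were seeded at 1 × 10^6 per 100 mm dish and treated the next day at 2 or 4 μM for 48 h. Lysis was in RIPA buffer with protease inhibitors. Equal protein was run on SDS-PAGE and transferred to PVDF, blocked in 5% milk/TBST, probed with anti-SIX1 (1:500) then HRP secondary (1:2000), and detected by chemiluminescence.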
# [5] = tested on: Ca-Ski; experiment: Cell cycle arrest in human CaSki cells assessed as decrease in accumulation at S phase at 4 uM incubated up to 72 hrs by propidium iodide staining based flow cytometric analysis; type: functional; summary of the method: as §1
# [6] = tested on: C-33-A; experiment: Induction of apoptosis in human C33A cells assessed as apoptotic cells at 4 uM after 48 hrs by Annexin V-FITC/PI double staining based flow cytometric analysis (reference value: 17.3%); type: functional
# [7] = tested on: Ca-Ski; experiment: Cell cycle arrest in human CaSki cells assessed as increase in accumulation at G0/G1 phase at 4 uM incubated for 24 hrs by propidium iodide staining based flow cytometric analysis; type: functional; summary of the method: as §1
# [8] = tested on: C-33-A; experiment: Cell cycle arrest in human C33A cells assessed as accumulation at G2/M phase at 4 uM after 72 hrs by propidium iodide staining based flow cytometric analysis (reference value: 25.2%); type: functional; summary of the method: as §1
# [9] = tested on: C-33-A; experiment: Induction of apoptosis in human C33A cells assessed as early apoptotic cells at 4 uM after 24 hrs by Annexin V-FITC/PI double staining based flow cytometric analysis (reference value: 4.3%); type: functional
# [10] = tested on: HeLa; experiment: Induction of apoptosis in human HeLa cells assessed as early apoptotic cells at 4 uM after 48 hrs by Annexin V-FITC/PI double staining based flow cytometric analysis (reference value: 10.7%); type: functional
# [11] = tested on: Ca-Ski; experiment: Cell cycle arrest in human CaSki cells assessed as accumulation at G0/G1 phase at 4 uM after 48 hrs by propidium iodide staining based flow cytometric analysis (reference value: 54.1%); type: functional; summary of the method: as §1
# [12] = tested on: Ca-Ski; experiment: Induction of apoptosis in human CaSki cells assessed as viable cells at 4 uM after 48 hrs by Annexin V-FITC/PI double staining based flow cytometric analysis (reference value: 81.6%); type: functional; details: read-out: Activity
# [13] = tested on: SiHa; experiment: Antiproliferative activity against human SiHa cells assessed as reduction in cell viability after 72 hrs by CellTiter-Glo assay; type: functional, cell-based
# Summary of the method: (§2)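 ATP-based luminescent viability readout. Cells were grown in DMEM with 10% FBS, 2 mM L-glutamine and penicillin-streptomycin at 37 °C, 5% CO2. 2 × 10^4 cells/well were seeded, then exposed the next day to 0–40 μM for 24, 48 or 72 h. % viability = 100 × treated/control. IC50 was fitted from a sigmoid dose-response curve. Run at least three times in quadruplicate; mean ± SEM.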
# [14] = tested on: SiHa; experiment: Cell cycle arrest in human SiHa cells assessed as increase in accumulation at G0/G1 phase at 4 uM incubated for 24 hrs by propidium iodide staining based flow cytometric analysis; type: functional
# Summary of the method: (§3)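 Cells in DMEM with 10% FBS, 2 mM L-glutamine, pen-strep, 37 °C, 5% CO2; seeded and left overnight, then treated at 4 μM with DMSO as control. Harvested by trypsin at 24, 48 or 72 h, fixed in chilled 70% ethanol 30 min on ice, RNase A (1 mg/mL) 30 min at room temperature, PI (20 μg/mL). Flow cytometry, ≥10 000 events, G0/G1, S, G2/M fractions; mean ± SEM.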
# [15] = Toxicity in po dosed rat; type: organism-based; details: in vivo
# [16] = target: Protein E6 (Human papillomavirus 16) (UniProt P03126); experiment: Inhibition of Human papillomavirus type16 derived E6 in human CaSki cells assessed as increase in p53 protein expression at 2 to 4 uM after 48 hrs by Western blot analysis; type: cell-based; details: Ca-Ski
# Chain of Protein E6 (Human papillomavirus 16) (P03126 whole entry): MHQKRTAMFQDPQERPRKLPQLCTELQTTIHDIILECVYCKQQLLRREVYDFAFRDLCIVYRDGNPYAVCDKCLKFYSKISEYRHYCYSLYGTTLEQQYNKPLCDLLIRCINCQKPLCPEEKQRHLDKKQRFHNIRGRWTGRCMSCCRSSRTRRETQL
# Summary of the method: (§4)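 Cells were seeded at 1 × 10^6 per 100 mm dish and treated next day with 2 or 4 μM for 48 h. They were trypsinised, PBS-washed and lysed in RIPA with protease inhibitors. Equal protein was run on SDS-PAGE and transferred to PVDF. Primary antibodies were used at 1:500, with BSA 3% for blocking and antibodies for CK2α, Rb and pRb, otherwise 5% milk in TBST. HRP secondary at 1:2000, chemiluminescence detection.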
# [17] = target: Protein E6 (human papillomavirus 18) (UniProt P06463); experiment: Inhibition of Human papillomavirus type18 derived E6 in human HeLa cells assessed as increase in p53 protein expression at 2 to 4 uM after 48 hrs by Western blot analysis; type: cell-based; summary of the method: as §4
# Chain of Protein E6 (human papillomavirus 18) (P06463 whole entry): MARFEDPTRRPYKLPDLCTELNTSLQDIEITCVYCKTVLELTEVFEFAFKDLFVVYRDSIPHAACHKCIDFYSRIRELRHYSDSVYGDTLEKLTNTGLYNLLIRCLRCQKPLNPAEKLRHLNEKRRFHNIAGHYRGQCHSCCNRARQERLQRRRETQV
# [18] = tested on: C-33-A; experiment: Antiproliferative activity against human C33A cells assessed as reduction in cell viability after 24 hrs by CellTiter-Glo assay; type: functional, cell-based; summary of the method: as §2
# [19] = target: Protein E6 (Human papillomavirus 16) (UniProt P03126); experiment: Inhibition of Human papillomavirus type16 derived E6 in human CaSki cells assessed as increase in p21 protein expression at 2 to 4 uM after 48 hrs by Western blot analysis; type: cell-based; details: Ca-Ski; summary of the method: as §4
# [20] = tested on: SiHa; experiment: Cell cycle arrest in human SiHa cells assessed as increase in accumulation at G0/G1 phase at 4 uM incubated for 48 hrs by propidium iodide staining based flow cytometric analysis; type: functional; summary of the method: as §3
structure (smiles),measurement,setting,value
O[C@]12C=C(c3nccc4c3[nH]c3ccccc34)[C@@H]3CCN(CCCC/C=C\CC1)C[C@@]31C[C@@H]3/C=C\CCCCN3[C@H]12 [MANZAMINE A],Ratio,[1],10
same,Activity,[2],18.3%
same,viability at 4 µM,[3],82.5%
same,inhibition,[4],Active
same,Activity,[5],Active
same,Activity,[6],36.5%
same,fold change (FC),[7],1.4
same,Activity,[8],19.3%
same,Activity,[9],17.4%
same,Activity,[10],59%
same,Activity,[11],82.4%
same,viability at 4 µM,[12],76.9%
same,IC50,[13],4.1 µM
same,fold change (FC),[14],1.2
same,LD50,[15],200 to 300 mg/kg
same,inhibition,[16],Active
same,inhibition,[17],Active
same,IC50,[18],5.2 µM
same,inhibition,[19],Active
same,fold change (FC),[20],1.2
